Data reported in ChEMBL document CHEMBL5678802, “Small-molecule p21-activated kinase inhibitor PF-3758309 is a potent inhibitor of oncogenic signaling and tumor growth” (Proc Natl Acad Sci U S A, 2010).
Calls of active or inactive are those of the source. The calls are words filed in the database; no cut-off is given here.

What was measured:
[1] = target: Tyrosine-protein kinase Fgr (Homo sapiens, UniProt P09769); test: Inhibition of human FGR in presence of ATP by cellular assay
BT-20 = test: Antiproliferative activity against human BT-20 cells assessed as inhibition of cell proliferation incubated for 3 days by CellTiter-Glo Luminescent Cell Viability Assay; format: functional, cell-based; details: BT-20, 72 h
Method in brief: (§1)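 Cancer cell lines seeded in 384-well plates on day 1; compound added on day 2 and left for 3 days. On day 5 all medium was aspirated, and viable cells were quantified by CellTiter-Glo luminescence, which measures cellular ATP. Dose-dependent effects on proliferation were determined.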

HCT-116 [2] = test: Antitumor activity against human HCT-116 cells xenografted in nude mouse assessed as reduction in Elk phosphorylation at S383 residue at 15 to 150 mg/kg/day administered via pump for 18 hrs by Reverse-Phase protein array analysis; format: functional, organism-based; details: dose 15-150 mg/kg/day
[3] = target: T1, cGMP-dependent protein kinase 1 (Homo sapiens, UniProt Q13976); test: Inhibition of human PRKG1 in presence of ATP
T1 sequence (Q13976 whole entry): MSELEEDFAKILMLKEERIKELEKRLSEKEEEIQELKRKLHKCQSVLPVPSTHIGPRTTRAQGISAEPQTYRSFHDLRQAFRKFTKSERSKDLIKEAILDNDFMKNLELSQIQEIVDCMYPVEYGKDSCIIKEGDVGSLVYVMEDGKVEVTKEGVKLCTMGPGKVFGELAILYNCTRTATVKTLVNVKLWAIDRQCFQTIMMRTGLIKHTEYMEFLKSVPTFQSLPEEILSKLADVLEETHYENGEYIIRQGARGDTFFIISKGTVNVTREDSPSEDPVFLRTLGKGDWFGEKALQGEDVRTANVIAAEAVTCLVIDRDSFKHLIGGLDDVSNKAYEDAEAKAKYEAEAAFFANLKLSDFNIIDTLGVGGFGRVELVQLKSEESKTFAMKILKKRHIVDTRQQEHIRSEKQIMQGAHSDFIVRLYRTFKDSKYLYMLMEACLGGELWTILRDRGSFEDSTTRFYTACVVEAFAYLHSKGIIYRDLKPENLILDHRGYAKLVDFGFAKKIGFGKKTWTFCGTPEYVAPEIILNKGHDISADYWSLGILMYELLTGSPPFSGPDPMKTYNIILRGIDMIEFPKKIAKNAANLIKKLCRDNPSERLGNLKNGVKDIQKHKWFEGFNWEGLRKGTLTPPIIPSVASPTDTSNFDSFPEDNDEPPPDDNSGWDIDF

[4] = target: AMP-activated protein kinase (AMPK) alpha-1/beta-1/gamma-1 (Homo sapiens, UniProt P54619+Q13131+Q9Y478); test: Inhibition of human AMPK alpha1/beta1/gamma1 in presence of ATP; format: protein-complex assay
[5] = target: Serine/threonine-protein kinase PAK 4 (Homo sapiens, UniProt O96013)
[6] = target: Ribosomal protein S6 kinase alpha-1 (Homo sapiens, UniProt Q15418); test: Inhibition of human RSK1 in presence of ATP by cellular assay
[7] = target: Tyrosine-protein kinase Fyn (Homo sapiens, UniProt P06241); test: Inhibition of human FYN in presence of ATP by cellular assay
[8] = Antiproliferative activity against human GTL16S4 acquired resistance cells assessed as inhibition of cell proliferation incubated for 3 days by CellTiter-Glo Luminescent Cell Viability Assay; format: functional, cell-based; details: 72 h; method in brief: as §1
NCI-H1703 = test: Antiproliferative activity against human NCI-H1703 cells assessed as inhibition of cell proliferation incubated for 3 days by CellTiter-Glo Luminescent Cell Viability Assay; format: functional, cell-based; details: NCI-H1703, 72 h
Method in brief: (§2)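 Cells of each line were plated in 384-well plates on day 1 and exposed to compound from day 2 for 3 days. On day 5 all medium was aspirated. Viable cell number was read by CellTiter-Glo luminescence, which quantifies cellular ATP.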

[9] = Antiproliferative activity against human Panc 05.04 cells assessed as inhibition of cell proliferation incubated for 3 days by CellTiter-Glo Luminescent Cell Viability Assay; format: functional, cell-based; details: Panc 05.04, 72 h; method in brief: as §2
NCI-H23 = test: Inhibition of anchorage independent cell growth in human NCI-H23 cells incubated for 6 days by Alamar blue reagent based fluorescence plate reader analysis; format: functional; details: NCI-H23, 144 h
HCT-116 [10] = test: Induction of cell cycle arrest in human HCT-116 cells assessed as accumulation of cells at G0/G1 phase at 100 nM measured after 48 hrs by fluorescence activated cell sorter analysis (reference value: 50.74%); format: functional
[11] = target: T1, cGMP-dependent protein kinase 1; test: Inhibition of human PRKG1 in presence of ATP by cellular assay
HCC70 = test: Antiproliferative activity against human HCC70 cells assessed as inhibition of cell proliferation incubated for 3 days by CellTiter-Glo Luminescent Cell Viability Assay; format: functional, cell-based; details: HCC70, 72 h; method in brief: as §1
HCT-116 [12] = test: Antitumor activity against human HCT-116 cells xenografted in nude mouse assessed as unbound drug concentration for inhibition of tumor growth at 0.12 to 3.3 mg/kg administered via pump for 9 days; format: functional; details: dose 0.12-3.3 mg/kg; time 9 day
[13] = target: Protein kinase C beta type (Homo sapiens, UniProt P05771); test: Inhibition of human PKCbeta-II in presence of ATP
[14] = target: High affinity nerve growth factor receptor (Homo sapiens, UniProt P04629); test: Inhibition of human TRKa in presence of ATP
[15] = target: cGMP-dependent protein kinase 1 (Homo sapiens) (UniProt Q13976); test: Inhibition of human PRKG1 in presence of ATP relative to control; details: concentration not given here
[16] = Drug concentration in nude mouse plasma xenografted with human HCT-116 cells at 3.3 mg/kg administered via pump for 9 days by LC-MS/MS analysis; format: ADME, organism-based; details: time 9 day
[17] = Inhibition of YFP/YFP variant coding sequence fused PAK4/cofilin (unknown origin) expressed in HEK293 cells incubated for 8 to 24 hrs by fluorescence based analysis; format: cell-based, Homo sapiens
MIA PaCa-2 = test: Antiproliferative activity against human MIA PaCa-2 cells assessed as inhibition of cell proliferation incubated for 3 days by CellTiter-Glo Luminescent Cell Viability Assay; format: functional, cell-based; details: MIA PaCa-2, 72 h
Method in brief: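 Cancer cell lines seeded in 384-well plates on day 1; compound added on day 2 and incubated 3 days. On day 5 media aspirated and viable cells quantified by ATP content using CellTiter-Glo luminescence; dose-dependent proliferation effects determined.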

NCI-H1573 = test: Inhibition of anchorage independent cell growth in human NCI-H1573 cells incubated for 6 days by Alamar blue reagent based fluorescence plate reader analysis; format: functional; details: NCI-H1573, 144 h
[18] = target: Protein kinase C theta type (Homo sapiens, UniProt Q04759); test: Inhibition of human PKCtheta in presence of ATP
HCT-116 [19] = test: Downregulation of camptothecin-induced p53 level in human HCT-116 cells at 1 uM preincubated with compound for 15 mins followed by camptothecin stimulation and measured after 20 hrs by Western blot analysis; format: functional, cell-based; details: time 20.25 hrs
SW-620 = test: Antiproliferative activity against human SW620 cells assessed as inhibition of cell proliferation incubated for 3 days by CellTiter-Glo Luminescent Cell Viability Assay; format: functional, cell-based; details: SW-620, 72 h; method in brief: as §2

Chain of Tyrosine-protein kinase Fyn (P06241 whole entry): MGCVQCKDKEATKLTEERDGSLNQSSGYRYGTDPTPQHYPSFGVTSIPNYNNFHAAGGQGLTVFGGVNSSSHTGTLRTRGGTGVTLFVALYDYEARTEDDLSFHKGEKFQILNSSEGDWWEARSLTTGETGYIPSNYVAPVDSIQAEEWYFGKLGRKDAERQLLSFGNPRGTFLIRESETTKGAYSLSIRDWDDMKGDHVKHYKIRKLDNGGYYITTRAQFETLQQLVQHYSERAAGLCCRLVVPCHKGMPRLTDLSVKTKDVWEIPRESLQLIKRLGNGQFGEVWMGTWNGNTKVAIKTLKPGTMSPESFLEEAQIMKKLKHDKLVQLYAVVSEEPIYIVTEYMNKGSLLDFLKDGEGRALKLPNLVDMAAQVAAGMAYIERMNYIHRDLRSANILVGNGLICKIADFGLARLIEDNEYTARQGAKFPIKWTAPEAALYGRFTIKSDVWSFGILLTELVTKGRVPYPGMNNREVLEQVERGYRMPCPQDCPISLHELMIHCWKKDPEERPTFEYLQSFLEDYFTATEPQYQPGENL
Chain of Serine/threonine-protein kinase PAK 4 (O96013 whole entry, looked up): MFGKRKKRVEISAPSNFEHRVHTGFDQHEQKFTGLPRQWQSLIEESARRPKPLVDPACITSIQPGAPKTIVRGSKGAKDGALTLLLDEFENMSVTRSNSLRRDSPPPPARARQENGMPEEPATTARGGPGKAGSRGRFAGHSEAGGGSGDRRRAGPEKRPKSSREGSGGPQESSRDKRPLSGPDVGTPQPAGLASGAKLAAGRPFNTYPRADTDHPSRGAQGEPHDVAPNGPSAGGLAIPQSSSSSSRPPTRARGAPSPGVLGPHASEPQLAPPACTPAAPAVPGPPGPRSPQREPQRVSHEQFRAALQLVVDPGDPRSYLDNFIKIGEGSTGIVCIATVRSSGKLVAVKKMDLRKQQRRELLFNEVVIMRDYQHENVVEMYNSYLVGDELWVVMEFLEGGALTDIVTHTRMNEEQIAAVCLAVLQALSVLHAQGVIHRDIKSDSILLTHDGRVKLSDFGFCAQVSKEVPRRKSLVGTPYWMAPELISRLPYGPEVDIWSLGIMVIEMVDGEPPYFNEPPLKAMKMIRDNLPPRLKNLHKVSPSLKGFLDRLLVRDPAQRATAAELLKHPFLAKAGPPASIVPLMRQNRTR
Chain of Protein kinase C theta type (Q04759 whole entry): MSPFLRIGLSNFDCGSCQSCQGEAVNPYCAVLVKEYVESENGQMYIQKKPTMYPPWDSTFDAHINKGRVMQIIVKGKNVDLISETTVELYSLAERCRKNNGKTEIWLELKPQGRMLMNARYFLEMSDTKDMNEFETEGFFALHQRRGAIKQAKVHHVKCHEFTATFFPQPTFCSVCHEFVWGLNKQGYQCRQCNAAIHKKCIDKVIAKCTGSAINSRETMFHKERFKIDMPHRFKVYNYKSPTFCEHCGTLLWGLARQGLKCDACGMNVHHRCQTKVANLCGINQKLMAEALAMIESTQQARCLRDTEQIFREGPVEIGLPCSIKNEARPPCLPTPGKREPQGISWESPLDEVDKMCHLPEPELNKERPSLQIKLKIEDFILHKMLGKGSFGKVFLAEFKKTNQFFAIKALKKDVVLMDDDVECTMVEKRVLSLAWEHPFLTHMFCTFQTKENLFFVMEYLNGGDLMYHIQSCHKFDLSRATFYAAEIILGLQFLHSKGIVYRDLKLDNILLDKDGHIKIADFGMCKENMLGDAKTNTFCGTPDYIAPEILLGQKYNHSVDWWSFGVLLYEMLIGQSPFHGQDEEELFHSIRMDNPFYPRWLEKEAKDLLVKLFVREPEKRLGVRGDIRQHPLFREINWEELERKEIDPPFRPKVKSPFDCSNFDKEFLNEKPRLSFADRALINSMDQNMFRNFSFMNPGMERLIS
Chain of AMP-activated protein kinase (AMPK) alpha-1/beta-1/gamma-1 (P54619 whole entry): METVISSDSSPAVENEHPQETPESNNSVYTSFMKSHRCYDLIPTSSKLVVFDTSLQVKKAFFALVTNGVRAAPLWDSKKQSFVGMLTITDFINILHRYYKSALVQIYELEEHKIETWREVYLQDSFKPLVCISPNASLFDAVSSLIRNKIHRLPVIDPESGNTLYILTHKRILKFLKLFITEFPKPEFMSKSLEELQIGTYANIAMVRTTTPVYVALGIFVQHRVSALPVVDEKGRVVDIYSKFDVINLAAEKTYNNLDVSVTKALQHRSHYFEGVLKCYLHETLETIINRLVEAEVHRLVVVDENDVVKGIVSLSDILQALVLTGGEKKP
Chain of AMP-activated protein kinase (AMPK) alpha-1/beta-1/gamma-1 (Q9Y478 whole entry): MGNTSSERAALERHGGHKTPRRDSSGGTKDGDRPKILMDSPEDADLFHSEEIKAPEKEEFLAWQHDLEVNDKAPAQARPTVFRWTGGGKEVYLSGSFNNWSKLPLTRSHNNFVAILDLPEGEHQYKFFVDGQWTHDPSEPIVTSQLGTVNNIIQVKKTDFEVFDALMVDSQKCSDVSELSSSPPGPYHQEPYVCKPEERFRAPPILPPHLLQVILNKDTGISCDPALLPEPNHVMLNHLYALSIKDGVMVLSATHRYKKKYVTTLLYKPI
Chain of AMP-activated protein kinase (AMPK) alpha-1/beta-1/gamma-1 (Q13131 whole entry): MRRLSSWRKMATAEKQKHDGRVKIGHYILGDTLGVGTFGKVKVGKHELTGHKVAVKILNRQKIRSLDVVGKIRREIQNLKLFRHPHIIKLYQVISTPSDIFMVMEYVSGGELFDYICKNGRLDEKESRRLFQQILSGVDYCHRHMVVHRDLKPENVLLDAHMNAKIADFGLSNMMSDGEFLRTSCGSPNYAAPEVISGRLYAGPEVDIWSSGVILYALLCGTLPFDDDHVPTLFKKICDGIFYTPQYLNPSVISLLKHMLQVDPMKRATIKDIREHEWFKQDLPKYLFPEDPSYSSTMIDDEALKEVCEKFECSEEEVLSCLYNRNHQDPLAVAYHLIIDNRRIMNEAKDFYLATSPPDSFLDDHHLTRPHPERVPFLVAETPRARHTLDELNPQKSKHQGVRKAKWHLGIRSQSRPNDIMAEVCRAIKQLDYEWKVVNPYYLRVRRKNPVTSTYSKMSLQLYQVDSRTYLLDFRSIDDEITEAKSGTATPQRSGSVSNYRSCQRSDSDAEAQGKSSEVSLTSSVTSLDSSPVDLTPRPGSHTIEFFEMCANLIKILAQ
Chain of Protein kinase C beta type (P05771 whole entry): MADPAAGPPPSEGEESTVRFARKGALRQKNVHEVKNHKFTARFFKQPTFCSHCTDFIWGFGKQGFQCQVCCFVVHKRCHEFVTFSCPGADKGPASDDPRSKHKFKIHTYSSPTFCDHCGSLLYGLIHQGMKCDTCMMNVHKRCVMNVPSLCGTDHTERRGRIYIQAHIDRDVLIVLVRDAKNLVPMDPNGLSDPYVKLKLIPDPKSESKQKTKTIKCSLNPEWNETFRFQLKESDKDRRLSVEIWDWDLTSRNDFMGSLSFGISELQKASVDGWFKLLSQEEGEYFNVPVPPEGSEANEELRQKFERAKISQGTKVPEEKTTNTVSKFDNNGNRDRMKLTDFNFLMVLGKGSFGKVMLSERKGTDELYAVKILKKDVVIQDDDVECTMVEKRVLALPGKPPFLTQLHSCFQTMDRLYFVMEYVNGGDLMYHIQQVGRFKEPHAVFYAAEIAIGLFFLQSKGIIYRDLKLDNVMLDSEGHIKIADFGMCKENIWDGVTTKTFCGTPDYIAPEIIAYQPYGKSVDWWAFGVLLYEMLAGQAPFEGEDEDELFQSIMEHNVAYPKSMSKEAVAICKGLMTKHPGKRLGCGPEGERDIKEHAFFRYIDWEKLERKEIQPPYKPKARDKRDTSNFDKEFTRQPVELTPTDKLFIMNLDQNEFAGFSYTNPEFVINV
Chain of Ribosomal protein S6 kinase alpha-1 (Q15418 whole entry): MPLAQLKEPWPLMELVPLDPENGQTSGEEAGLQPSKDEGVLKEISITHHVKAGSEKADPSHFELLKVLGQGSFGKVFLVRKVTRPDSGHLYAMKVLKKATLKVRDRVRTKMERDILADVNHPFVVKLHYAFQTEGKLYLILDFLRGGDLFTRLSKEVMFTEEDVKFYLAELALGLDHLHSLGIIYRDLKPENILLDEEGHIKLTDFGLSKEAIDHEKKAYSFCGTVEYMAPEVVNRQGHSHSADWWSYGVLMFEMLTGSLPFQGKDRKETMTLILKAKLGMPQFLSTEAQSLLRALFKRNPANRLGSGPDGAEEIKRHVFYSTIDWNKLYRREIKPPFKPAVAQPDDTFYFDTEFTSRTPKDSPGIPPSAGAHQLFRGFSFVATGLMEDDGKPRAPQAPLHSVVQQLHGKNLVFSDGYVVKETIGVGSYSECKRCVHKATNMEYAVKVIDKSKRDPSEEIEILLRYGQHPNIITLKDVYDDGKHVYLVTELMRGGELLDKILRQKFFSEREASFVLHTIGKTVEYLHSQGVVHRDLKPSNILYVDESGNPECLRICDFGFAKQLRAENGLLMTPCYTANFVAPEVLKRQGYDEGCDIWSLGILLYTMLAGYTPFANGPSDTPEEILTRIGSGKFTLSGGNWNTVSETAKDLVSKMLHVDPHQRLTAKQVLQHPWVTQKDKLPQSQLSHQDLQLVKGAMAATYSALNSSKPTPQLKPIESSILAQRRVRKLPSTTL
Chain of Tyrosine-protein kinase Fgr (P09769 whole entry): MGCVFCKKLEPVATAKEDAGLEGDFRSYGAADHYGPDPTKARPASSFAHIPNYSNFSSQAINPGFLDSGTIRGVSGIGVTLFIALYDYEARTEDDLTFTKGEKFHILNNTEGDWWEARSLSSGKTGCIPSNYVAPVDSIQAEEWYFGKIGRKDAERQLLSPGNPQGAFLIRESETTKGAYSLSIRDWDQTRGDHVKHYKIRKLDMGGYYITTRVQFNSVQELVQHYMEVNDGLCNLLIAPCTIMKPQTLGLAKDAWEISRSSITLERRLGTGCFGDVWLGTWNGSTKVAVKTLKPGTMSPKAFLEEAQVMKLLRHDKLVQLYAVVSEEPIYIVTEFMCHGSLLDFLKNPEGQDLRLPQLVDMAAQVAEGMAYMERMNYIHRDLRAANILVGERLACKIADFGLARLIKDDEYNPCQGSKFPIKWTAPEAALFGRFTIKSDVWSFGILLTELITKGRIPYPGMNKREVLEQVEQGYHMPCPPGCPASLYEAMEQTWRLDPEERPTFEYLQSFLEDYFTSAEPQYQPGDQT

Compound: Cc1nc(Nc2n[nH]c3c2CN(C(=O)N[C@H](CN(C)C)c2ccccc2)C3(C)C)c2sccc2n1 [PF-03758309]
- IC50 [1]: 4680 nM
- IC50 (BT-20): 81.7 nM
- Activity (HCT-116 [2]): Active
- IC50 [3]: 34 nM
- IC50 [4]: 1 nM
- T1/2 [5]: 1.13 min
- IC50 [6]: 543 nM
- IC50 [7]: 1090 nM
- IC50 [8]: 10000 nM
- IC50 (NCI-H1703): 4.4 nM
- IC50 [9]: 51 nM
- IC50 (NCI-H23): 3.45 nM
- Activity (HCT-116 [10]): 49.41%
- IC50 [11]: 3370 nM
- IC50 (HCC70): 0.23 nM
- fIC50 (HCT-116 [12]): 0.4 nM
- IC50 [13]: 156 nM
- IC50 [14]: 513 nM
- inhibition [15]: 97%
- concentration at 216 h [16]: 37 ng/mL
- IC50 [17]: 10.4 nM
- IC50 (MIA PaCa-2): 17 nM
- IC50 (NCI-H1573): 2.37 nM
- IC50 [18]: 28 nM
- Activity (HCT-116 [19]): Active
- IC50 (SW-620): 5.7 nM
